Test results reported in ChEMBL document CHEMBL4308915, “Synthesis of novel pyrazoline derivatives and the evaluation of death mechanisms involved in their antileukemic activity” (Bioorg Med Chem, 2019).
The source made the active and inactive calls. The rule behind the calls is not given here.

Key:
[1] = Hemolytic activity in human RBC at 1 time IC50 relative to control; assay type: ADME, cell-based, Erythrocyte; conditions: red blood cells (erythrocytes), read-out: Activity
How it was run: (§1)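 RBC from healthy non-smoking volunteers incubated with increasing concentrations of the selected pyrazolines. Saline served as the 0% lysis control and distilled water as the 100% lysis control. Percent hemolysis calculated relative to these controls.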

K562 [2] = assay: Cytotoxicity against human K562 cells assessed as reduction in cell viability after 72 hrs by MTT assay; assay type: functional, cell-based; conditions: K562, 72 h
Jurkat [3] = assay: Induction of apoptosis in human Jurkat cells assessed as increase in caspase-3 expression at 30.08 uM after 12 hrs by flow cytometric analysis relative to control; assay type: functional
Jurkat [4] = assay: Induction of DNA fragmentation in human Jurkat cells assessed as increase in ladder formation at 30.08 uM after 12 hrs by ethidium bromide staining based agarose gel electrophoresis method; assay type: functional, cell-based
[5] = Selectivity index, ratio of IC50 for human PBMC to IC50 for human K562 cells after 24 hrs; assay type: toxicity; conditions: PBMC versus K562 cells, read-out: Ratio IC50
How it was run: (§2)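 MTT viability after 24 h exposure to 1-100µM; untreated control OD taken as 100%. IC50 by curve fitting in each line and in PBMC from six healthy donors (Ficoll-Hypaque). SI = IC50 PBMC / IC50 tumor line; SI ≥5 high, 2–5 moderate, <2 low.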

K562 [6] = assay: Induction of apoptosis in human K562 cells at 32 uM after 12 hrs by Annexin-V FITC staining-based flow cytometry relative to control; assay type: functional
Jurkat [7] = assay: Cell cycle arrest in human Jurkat cells assessed as increase in accumulation at S phase at 30.08 uM after 12 hrs by propidium iodide/RNAse staining based flow cytometric analysis; assay type: functional
PBL = assay: Cytotoxicity against acute leukemia patient-derived PBL cells assessed as reduction in cell viability after 24 hrs; assay type: functional, cell-based; conditions: Homo sapiens
How it was run: (§3)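 Mononuclear cells from acute leukemia patient samples (peripheral blood or bone marrow, taken before first treatment at diagnosis or relapse) isolated by Ficoll-Hypaque.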

B16-F10 = assay: Cytotoxicity against mouse B16F10 cells assessed as reduction in cell viability after 72 hrs by MTT assay; assay type: functional, cell-based; conditions: B16-F10, 72 h
[8] = Hemolytic activity in human RBC at 2 times IC50 relative to control; assay type: ADME, cell-based, Erythrocyte; conditions: red blood cells (erythrocytes), read-out: Activity; how it was run: as §1
K562 [9] = assay: Induction of apoptosis in human K562 cells assessed as increase in membrane blebbing at 32 uM by acridine orange/ethidium bromide staining-based fluorescence microscopic analysis; assay type: functional, cell-based
[10] = (§4) Cytotoxicity against acute leukemia patient-derived bone marrow cells assessed as reduction in cell viability after 24 hrs; assay type: functional, cell-based; conditions: Homo sapiens; how it was run: as §3
Homo sapiens = organism: Homo sapiens; assay: as §4; assay type: functional, cell-based; how it was run: as §3
[11] = Selectivity index, ratio of IC50 for human PBMC to IC50 for human Jurkat cells after 24 hrs; assay type: toxicity; conditions: PBMC versus Jurkat cells, read-out: Ratio IC50; how it was run: as §2
PBMC = assay: Cytotoxicity against human PBMC assessed as reduction in cell viability after 24 hrs by MTT assay; assay type: cell-based

Which hemolysis at 1 times IC50 [1] does the source give for `COc1cc(C2=NN(C(C)=O)C(c3ccc(Br)cc3)C2)cc(OC)c1OC` (stereo unspecified) here?
Its hemolysis at 1 times IC50 is 0.9%.

What about the IC50 (K562 [2]) of the same molecule?
The IC50 was 15.1 µM.

And the Activity (Jurkat [3])?
The Activity was 128.3%.

What about the Activity (Jurkat [4]) of the same molecule?
Its Activity is “Active”.

What about the selectivity ratio at 24 h [5] of the same molecule?
Its selectivity ratio at 24 h is 11.

And the Activity (K562 [6])?
The Activity was 25%.

What about the Activity (Jurkat [7]) of the same molecule?
The Activity was “inactive”.

What about the Activity (PBL) of the same molecule?
Its Activity is “Dose-dependent effect”.

What about the IC50 (PBL) of the same molecule?
The IC50 was 11.8 to 142 µM.

What about the IC50 (B16-F10) of the same molecule?
The IC50 was 62.5 µM.

And the hemolysis at 2 times IC50 [8]?
Its hemolysis at 2 times IC50 is 1.3%.

What about the Activity (K562 [9]) of the same molecule?
Its Activity is “Active”.

And the IC50 [10]?
Its IC50 is 31 to 98.2 µM.

And the Activity (Homo sapiens)?
The Activity was “Dose-dependent effect”.

And the selectivity ratio at 24 h [11]?
Its selectivity ratio at 24 h is 10.6.

And the IC50 (PBMC)?
Its IC50 is 340 µM.
